Most compounds without a hit are left out; they make up all but 3.1% or so of the library.
GalR3 antagonist – antagonists of human GalR3. inhibition, % at 3 µM. O60755. HEK293 GalR3-CNG cAMP membrane potential fluorescence; galR3 body fused to GalR1 C-terminus. 360,000 tested, 0.44% active;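 active means inhibition above the screen-wide average plus 3 SD, cut at about 13% in these data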;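 further: forskolin and galanin both at EC90 stimulate the cells; cAMP rise reported by CNG channel membrane potential dye signal; 0% = forskolin plus galanin with DMSO and 100% = forskolin alone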
OX1R antag-1 – blocks the human orexin 1 receptor | OX1R-expressing cells, FRET antagonist read-out | AID 485270 | O43613 | inhibition, % at 6.6 µM | 330,000 tested, 1.8% active; in the data active means inhibition mostly above about 38%, no sharp cut-off; inactive means mostly below about 40%;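 further: 0% = agonist challenge alone and 100% = reference antagonist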
Target sequence (O43613 whole entry, looked up): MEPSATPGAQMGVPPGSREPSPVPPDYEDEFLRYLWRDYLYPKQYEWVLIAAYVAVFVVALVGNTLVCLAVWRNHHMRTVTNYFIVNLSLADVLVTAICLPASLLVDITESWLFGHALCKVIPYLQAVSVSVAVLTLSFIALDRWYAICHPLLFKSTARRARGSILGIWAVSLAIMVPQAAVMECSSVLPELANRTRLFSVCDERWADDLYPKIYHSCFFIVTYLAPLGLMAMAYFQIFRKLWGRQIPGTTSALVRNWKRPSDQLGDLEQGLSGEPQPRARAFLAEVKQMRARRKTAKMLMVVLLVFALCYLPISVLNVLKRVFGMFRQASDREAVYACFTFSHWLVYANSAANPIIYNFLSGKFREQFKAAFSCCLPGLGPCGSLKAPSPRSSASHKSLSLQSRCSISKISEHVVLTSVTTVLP
OX1R antag-2 – blocks the human orexin 1 receptor; O43613; 330,000 tested, 0.43% active; CHO/OX1R cells, Fluo-8 calcium fluorescence, orexin A; inhibition, % at 5 µM;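 active means inhibition above its plate's threshold, mean inhibition of all tested compounds on the plate plus 3 SD, cut at about 37% in these data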;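 further: 0% = orexin A challenge wells and 100% = SB-334867-A antagonist wells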
GPR7 antagonist – blocks human GPR7 receptor signaling | GPR7-expressing cells, fluorescence antagonist assay | inhibition, % at 4.4 µM | 290,000 tested, 1.1% active | AID 1861; in the data active means inhibition above about 16%, passing the limit was not always enough;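 further: cells stimulated with the agonist NPW; 0% = agonist with vehicle and 100% = vehicle without agonist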
Target sequence (P48145 whole entry, looked up): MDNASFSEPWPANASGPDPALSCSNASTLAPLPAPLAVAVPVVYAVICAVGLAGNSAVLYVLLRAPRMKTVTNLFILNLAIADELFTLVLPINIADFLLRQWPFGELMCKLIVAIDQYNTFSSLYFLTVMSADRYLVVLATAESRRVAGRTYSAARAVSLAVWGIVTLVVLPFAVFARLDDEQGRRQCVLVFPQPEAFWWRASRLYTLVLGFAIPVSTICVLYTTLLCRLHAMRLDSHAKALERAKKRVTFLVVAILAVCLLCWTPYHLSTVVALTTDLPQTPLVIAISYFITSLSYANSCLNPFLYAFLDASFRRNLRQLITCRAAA
CHO parental Ca – counter-screen for OX1R antagonists: effect in parental CHO cells; parental CHO-K1, ATP-induced calcium, Fluo-8 fluorescence; inhibition, % at 5.6 µM; 330,000 tested, 0.63% active; AID 463079;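 active means inhibition above that plate's mean sample inhibition plus 3 SD, cut at about 26% in these data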;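 further: 0% = ATP-challenged DMSO wells and 100% = DMSO wells without ATP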
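Material: parental CHO cells / Compound: single nominal dose of 5.6 µM per compound / Signal: Fluo-8 fluorescence / Replicates: singlicate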
OX1R HTRF conf – confirmation of human orexin 1 receptor antagonists, HTRF format | shares compounds with OX1R antag-1 | OX1R-expressing cells, HTRF antagonist assay | inhibition, % at 6.6 µM | 1,800 tested, 49% active | AID 492964; in the data active means inhibition above about 55%;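 further: CHO cells expressing OX1R stimulated with orexin A at about EC80; 0% = agonist challenge alone and 100% = reference antagonist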
CHO-K1 HTRF cnt – counter-screen for OX1R antagonists: effect in parental CHO-K1 cells; 1,800 tested, 48% active; shares compounds with OX1R antag-1; HTRF counterscreen; inhibition, % at 6.6 µM; in the data active means inhibition above about 17%;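 further: 0% = agonist challenge with vehicle and 100% = vehicle alone without agonist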
* = called active by the depositor; · = not tested or not shown; + = active, no number.

SMILES | GalR3 antagonist | OX1R antag-1 | OX1R antag-2 | GPR7 antagonist | CHO parental Ca | OX1R HTRF conf | CHO-K1 HTRF cnt
O=C1c2cccc3cccc(c23)C(=O)N1/N=C/c1ccc(O)cc1O | 1.2 | 99.2* | -7.5 | -3.0 | -1.1 | 40.9 | 64.0*
Cn1c2ccc(F)cc2c2nc3ccccc3nc21 | -3.2 | 86.9* | 16.7 | -21.6 | -12.4 | 91.3* | -4.0
CC1CCN(C(=O)Cn2c3ccc(F)cc3c3nc4n(c(=O)c32)CCCS4)CC1 | · | 90.7* | -22.3 | -5.7 | -11.1 | 20.2 | 7.4
COc1ccc(N(CC(=O)N/N=C(\C)c2ccccc2)S(=O)(=O)c2ccccc2)cc1 | -9.0 | 4.1 | -19.5 | -13.5 | -26.2 | · | ·
COc1ccc(N2CCN(C(=O)CCS(=O)(=O)c3cccc4nsnc34)CC2)cc1 | -7.0 | 90.3* | -15.6 | -1.9 | -12.5 | 37.3 | 48.2*
COc1ccc(CCN2C(=O)C=CC2=O)cc1OC | -4.3 | · | · | · | · | · | ·
CN(CCO)c1cc(NCCCN2CCC(Cc3ccccc3)CC2)c2nonc2c1[N+](=O)[O-] | -4.2 | 84.8* | -19.0 | -9.8 | -30.4 | 62.7* | 47.3*
C=CCNC(=O)CCC(=O)NNc1nc2ccccc2c2nc(-c3ccccc3)nn12 | -3.6 | 84.0* | 26.8 | -2.1 | -5.3 | 85.5* | 5.7
CC(C)CN(C(=O)c1cc([N+](=O)[O-])cc([N+](=O)[O-])c1)C1CCS(=O)(=O)C1 (stereo unspecified) | -0.4 | 91.3* | -5.7 | · | -6.4 | 69.9* | 50.2*
O=C(O)c1ccccc1C(=O)OCCc1cc2ccccc2c(=O)o1 | -1.6 | 12.7 | 1.4 | · | -6.5 | · | ·
O=[N+]([O-])c1ccc(P(=O)(Cc2ccccc2)c2ccccc2O)cc1 (stereo unspecified) | -3.2 | 2.3 | -19.2 | -3.2 | -19.1 | · | ·
CCOc1cc(CNCCO)cc(Br)c1OCc1ccccc1 | -13.9 | 14.6 | 8.1 | 15.2 | -7.0 | · | ·
COc1ccc2nc3sc(C(=O)N4CCN(C)CC4)cc3cc2c1 | -2.5 | 110.3* | 10.4 | 5.3 | -4.3 | 34.9 | 26.8*
Cc1ccc(NCC(=O)N=Nc2c(O)n(C)c3ccccc23)cc1 | -5.5 | 94.5* | -4.4 | -5.5 | 10.7 | 38.0 | 32.4*
O=[N+]([O-])c1c(NCCCO)cc(Sc2ccc(Cl)cc2)c2nonc12 | 6.8 | 31.1 | 10.7 | 4.3 | 19.8 | · | ·
CC(=O)Nc1ccc2nc3ccccc3nc2c1 | -0.7 | 133.9* | -4.8 | -8.8 | -2.8 | 109.7* | 64.9*
Cc1c(NS(=O)(=O)c2cccc(C(=O)N3CCC(C)CC3)c2)c(=O)n(-c2ccccc2)n1C | -3.8 | 3.2 | -10.4 | · | -9.0 | · | ·
O=S(=O)(Nc1ccc2cn[nH]c2c1)c1ccc(Cl)cc1 | · | 11.1 | -0.9 | -1.6 | -8.1 | · | ·
CC(=O)N(/N=C1\Sc2ccccc2C1=O)c1ccccc1C | -0.6 | 104.6* | -13.4 | 21.7 | -38.5 | 37.5 | 12.2
COc1ccccc1C(=O)NCCCCNC(=O)c1ccccc1OC | -6.2 | 79.3* | 14.0 | · | -9.8 | 59.1* | 0.7
N#Cc1cc2ccccc2n2nnnc12 | -7.0 | 40.4 | -11.1 | -3.5 | -4.0 | · | ·
CC(=O)Nc1ccc(Nc2ccc3nonc3c2[N+](=O)[O-])cc1 | 1.7 | + | -4.2 | -8.3 | -0.7 | 54.7* | 93.1*
COc1ccc(C(=O)CN2CCN(CCN3C(=O)c4cccc5cccc(c45)C3=O)CC2)cc1 | 1.3 | 91.2* | -32.5 | · | -23.2 | 35.8 | 21.3*
N#CC1(Nc2ccc(S(N)(=O)=O)cc2)CCCC1 | -4.0 | · | · | · | · | · | ·
COc1cccc(S(=O)(=O)N(C)C[C@@H]2Oc3ncc(Br)cc3C(=O)N([C@H](C)CO)C[C@@H]2C)c1 | -3.3 | · | · | · | · | · | ·
SMILES | GalR3 antagonist | OX1R antag-1 | OX1R antag-2 | GPR7 antagonist | CHO parental Ca | OX1R HTRF conf | CHO-K1 HTRF cnt
CC(=O)Nc1ccc2c(c1)C(=O)c1ccccc1C2=O | -4.1 | 102.2* | -5.5 | -2.9 | 0.4 | 69.8* | 39.4*
CC(C)Cn1c(N)c(C(=O)COC(=O)c2ccc([N+](=O)[O-])o2)c(=O)n(C)c1=O | -4.9 | 80.7* | -18.2 | -0.6 | -10.7 | 30.1 | 24.5*
CC1CCC/C(=N/Nc2ccc([N+](=O)[O-])cc2[N+](=O)[O-])C1 (stereo unspecified) | 2.6 | 107.5* | -17.6 | -8.7 | -15.4 | 34.9 | 27.1*
COc1ccc(-c2cc(-c3ccccc3O)[nH]n2)cc1OC | -4.4 | 10.0 | -27.0 | 3.3 | -10.6 | · | ·
O=C(O)CCCCCNc1ccc2nsnc2c1[N+](=O)[O-] | -0.5 | 117.0* | 0.4 | 2.0 | -1.0 | 74.3* | 112.5*
CC(C)(C)c1nc(Sc2ncccc2[N+](=O)[O-])n[nH]1 | -5.3 | 30.1 | -6.3 | -11.0 | -2.3 | · | ·
CC(NC(=O)c1ccccc1F)c1nnc(SCC(=O)NC2CCCC2)n1C (stereo unspecified) | 0.5 | 16.1 | 1.8 | -3.5 | -3.0 | · | ·
CC(=O)Nc1ccc(/C=C/c2ccc3cccc([N+](=O)[O-])c3n2)cc1 | -1.4 | 87.3* | 7.5 | -6.4 | -14.6 | 62.0* | 9.8
CC(=O)NC1=C(NC2CCS(=O)(=O)C2)C(=O)c2ccccc2C1=O (stereo unspecified) | 0.6 | 141.2* | -4.0 | -4.3 | -7.3 | 68.6* | 94.2*
CCn1nc(C(=O)Nc2ccccc2C)c(Cl)c1Cl | -6.3 | 18.8 | -18.9 | -4.8 | -7.2 | · | ·
O=C(Cc1ccccc1)Nc1scc(-c2ccccc2)c1C(=O)N1CCOCC1 | · | 17.1 | -26.2 | 6.5 | -22.1 | · | ·
Cc1ccsc1C(=O)OCC(=O)Nc1nnc(-c2ccccc2)o1 | -1.4 | 78.2* | -11.5 | · | -19.1 | 37.6 | -6.8
COC(=O)c1ccc2c(c1O)C(=O)c1ccccc1C2=O | 0.1 | 59.2 | -17.6 | -0.9 | -22.1 | · | ·
CC(=O)c1c(-c2ccc(Cl)cc2)c2ccccc2[nH]c1=O | -5.7 | 11.5 | -21.3 | -7.7 | -11.9 | · | ·
COc1ccc(-c2cc3nc(-c4ccccc4)cc(N4CCC(O)CC4)n3n2)cc1 | -5.3 | 18.9 | -11.3 | 9.7 | 2.3 | · | ·
OCC(Cc1ccccc1)Nc1c2ccccc2nc2ccccc12 (stereo unspecified) | -2.8 | 87.9* | 21.9 | -8.2 | -20.4 | 72.4* | 17.4*
CCOc1cc(/C=C2\NC(=O)NC2=O)cc([N+](=O)[O-])c1O | -7.3 | 128.0* | -3.3 | -8.9 | -5.8 | 57.5* | 68.7*
CC(C)CNC(=O)C1(C)CCCN1C(=O)c1cc2ccccc2s1 (stereo unspecified) | -7.5 | · | · | · | · | · | ·
NC(=O)c1c(NC(=O)c2ccccc2)sc2c1CCC2 | -2.1 | 88.9* | 13.7 | 2.2 | -20.0 | 84.0* | 3.0
COc1c(C)cc(C(=O)C2CCCN(C(=O)c3ccc4cc[nH]c4c3)C2)cc1C (stereo unspecified) | -0.6 | 82.4* | -5.5 | -6.6 | -22.2 | 71.9* | -4.4
CCC/C(=C1/c2ccccc2C(=O)N1c1ccccc1)c1ccc(C=O)o1 | -4.5 | · | · | · | · | · | ·
N#Cc1c(-c2ccccc2)nc(-c2cccnc2)[nH]c1=O | -10.7 | 10.8 | -0.1 | -17.9 | -5.3 | · | ·
Cc1ccc(S(=O)(=O)N2[C@@H](c3ccccc3)C(C(=O)O)=CC[C@H]2c2ccc(Cl)cc2)cc1 | -6.4 | 77.9* | 14.2 | · | -11.6 | 53.4 | 0.9
COC(=O)Nc1cccn(Cc2c(Cl)cccc2Cl)c1=O | -2.9 | 14.1 | -10.9 | -10.4 | -0.6 | · | ·

Bioassay records deposited in PubChem by The Scripps Research Institute Molecular Screening Center.
